Reference: article PMC6045486 (ACS Omega, 2018)

Tests used:
CHO cells [1] = test: Radiation-induced intracellular ROS level; assay type: cell-based, Chinese Hamster; conditions: 10 μM for 2 h, 2 Gy, 30 min postirradiation
In short: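 CHO cells were pretreated with 10 μM test compound for 2 h and then γ-irradiated. At 30 min postirradiation, 1 × 10⁴ cells were loaded with DCFDA (5 μM) for 30 min at 37 °C. DCF fluorescence was read on a plate reader (excitation 488 nm, emission 530 nm).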

CHO cells [2] = test: Radiation-induced micronuclei assay and NDI in CHO cells; assay type: cell-based, Chinese Hamster; conditions: 4 Gy; for reduction in radiation-induced micronuclei formation: pretreatment 2 h, 18 h postirradiation
In short: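 CHO cells were pretreated with test compound (2.5–10 μM; 10 μM for NDI) for 2 h, washed with PBS and placed in serum-free medium. They were given 4 Gy ⁶⁰Co γ-rays at 1 Gy/min, then returned to 10% FBS. Cytochalasin B (4 μg/mL) was present for 18 h, and cells were stained with acridine orange. Micronuclei were scored in 500 binucleated cells. NDI was calculated from counts of mono- to tetranucleated cells among ≥500 viable cells.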

splenic lymphocytes = test: MTT cytotoxicity assay, splenic lymphocytes; assay type: cell-based, BALB/c mice; conditions: read-out: IC50 (half maximal concentration to inhibit proliferation by 50%), 48 h
In short: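 Splenic lymphocytes freshly isolated from BALB/c mice and kept in RPMI-1640 with FBS and antibiotics at 37 °C in 5% CO2. About 2 × 10^3 cells per well, 12 h, then test compound at 5–100 μM (0.1% DMSO final) for 48 h. MTT absorbance read at 570 nm, with % cytotoxicity relative to the DMSO control. Mean ± SEM, n = 3.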

Chemical stability [3] = assay type: physicochemical; conditions: 10 μM, cell culture medium with 10% FBS, 1% DMSO, 37 °C, in 2.5 h
[4] = system: glutathione peroxidase (GPx); test: GPx activity level in MCF7 cells; assay type: cell-based, human; conditions: MCF7, 25 μM, 48 h
In short: (§1)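 MCF7 cells were grown in DMEM with 10% FBS at 37 °C and 5% CO2, then exposed to 25 μM test compound (0.1% DMSO) for 48 h. Lysates were made in CelLytic M with protease inhibitor cocktail. About 100 μg protein was used for GSH, GSSG, GPx, GST and GR determinations, with protein measured by Bradford. Mean ± SEM, n = 3, versus DMSO control.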

[5] = system: γ-glutamyl-cysteine ligase (γ-GCL); test: mRNA expression of γ-GCL by RT-PCR in MCF7 cells; assay type: cell-based, human; conditions: MCF7, 25 μM, 48 h
In short: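 MCF7 cells were exposed to 25 μM test compound for 48 h. Total RNA was extracted with TRI reagent, and about 2 μg was reverse-transcribed. SYBR Green real-time PCR used γ-GCL-specific primers. CT values were normalised to β-actin and expression expressed relative to control. Mean ± SEM, n = 3.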

[6] = molecular target: T1, thioredoxin reductase (TrxR) (Homo sapiens, UniProt Q16881); test: TrxR activity level in MCF7 cells; assay type: cell-based; conditions: MCF7, 25 μM, 48 h
T1 sequence (Q16881 151-649 limits assumed): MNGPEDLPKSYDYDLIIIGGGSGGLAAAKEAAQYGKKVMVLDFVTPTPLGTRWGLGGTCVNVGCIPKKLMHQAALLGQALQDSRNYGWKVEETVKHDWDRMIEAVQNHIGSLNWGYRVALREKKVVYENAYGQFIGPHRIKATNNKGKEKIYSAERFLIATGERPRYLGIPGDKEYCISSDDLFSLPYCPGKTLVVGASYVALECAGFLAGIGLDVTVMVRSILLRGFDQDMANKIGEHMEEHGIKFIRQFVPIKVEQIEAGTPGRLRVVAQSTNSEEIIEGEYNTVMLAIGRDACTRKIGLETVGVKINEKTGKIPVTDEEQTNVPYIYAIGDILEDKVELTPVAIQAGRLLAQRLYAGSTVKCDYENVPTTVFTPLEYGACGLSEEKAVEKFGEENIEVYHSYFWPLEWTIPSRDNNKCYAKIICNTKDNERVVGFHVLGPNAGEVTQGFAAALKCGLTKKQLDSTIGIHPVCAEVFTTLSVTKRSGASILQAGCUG
In short: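 MCF7 lysates were prepared in CelLytic M with protease inhibitors after 48 h exposure to 25 μM test compound (0.1% DMSO). Thioredoxin reductase activity in about 100 μg protein was measured with a commercial kit; protein was measured by Bradford. Mean ± SEM, n = 3, versus DMSO control.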

MCF7 cells [7] = test: Intracellular redox state: ratio of GSH and GSSG in MCF7 cells; assay type: cell-based, human; conditions: MCF7, 25 μM, 48 h
In short: as §1

CHO cells [8] = test: MTT cytotoxicity assay, CHO; assay type: cell-based, Chinese Hamster; conditions: read-out: IC50 (half maximal concentration to inhibit proliferation by 50%), 48 h
In short: (§2)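 Cells kept in DMEM with 10% FBS and penicillin/streptomycin at 37 °C in 5% CO2. About 2 × 10^3 cells per well, 12 h attachment, then test compound at 5–100 μM (from DMSO stock; 0.1% DMSO final) for 48 h. MTT absorbance read at 570 nm, with % cytotoxicity relative to the 0.1% DMSO control. Mean ± SEM, n = 3.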

cells = test: Toxicity in cells; assay type: cell-based; conditions: up to a concentration of 10 μM
In short: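 Cells were seeded at about 2 × 10³ per well and allowed to attach for 12 h. Lines were CHO, A549 and MCF7 in DMEM with 10% FBS, or fresh BALB/c mouse splenic lymphocytes in RPMI-1640. Cells were then exposed to test compound (5–100 μM, 0.1% DMSO) for 48 h. MTT was read at 570 nm, with % cytotoxicity taken versus control. Mean ± SEM, n = 3.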

Chemical stability [9] = assay type: physicochemical; conditions: 10 μM, phosphate buffer pH 7.4, 1% DMSO, 37 °C, within 1 h
[10] = system: glutathione S-transferase (GST); test: GST activity level in MCF7 cells; assay type: cell-based, human; conditions: MCF7, 25 μM, 48 h
In short: as §1

A549 cells = test: MTT cytotoxicity assay, A549; assay type: cell-based, human; conditions: read-out: IC50 (half maximal concentration to inhibit proliferation by 50%), 48 h
In short: as §2

CHO cells [11] = test: Single-cell alkaline gel electrophoresis; assay type: cell-based, Chinese Hamster; conditions: 10 μM for 2 h, 4 Gy, 0 to 60 min
In short: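 CHO cells pretreated with 10 μM test compound for 2 h were washed, then irradiated at 4 Gy (⁶⁰Co, 1 Gy/min) in serum-free medium, with 10% FBS re-added afterwards. At 0, 30 and 60 min, about 15 000 cells in 0.8% low-melting agarose were lysed, electrophoresed under alkaline conditions and stained with SYBR Green II. Tail length and olive tail moment were measured in about 50 cells per slide. Mean ± SEM, n = 3.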

rat liver TrxR = molecular target: T2, rat liver TrxR (Rattus norvegicus, UniProt O89049); test: TrxR inhibition assay in cell-free system; assay type: biochemical; conditions: for inhibition of TrxR: cell-free, rat liver TrxR
T2 sequence (O89049 1-499): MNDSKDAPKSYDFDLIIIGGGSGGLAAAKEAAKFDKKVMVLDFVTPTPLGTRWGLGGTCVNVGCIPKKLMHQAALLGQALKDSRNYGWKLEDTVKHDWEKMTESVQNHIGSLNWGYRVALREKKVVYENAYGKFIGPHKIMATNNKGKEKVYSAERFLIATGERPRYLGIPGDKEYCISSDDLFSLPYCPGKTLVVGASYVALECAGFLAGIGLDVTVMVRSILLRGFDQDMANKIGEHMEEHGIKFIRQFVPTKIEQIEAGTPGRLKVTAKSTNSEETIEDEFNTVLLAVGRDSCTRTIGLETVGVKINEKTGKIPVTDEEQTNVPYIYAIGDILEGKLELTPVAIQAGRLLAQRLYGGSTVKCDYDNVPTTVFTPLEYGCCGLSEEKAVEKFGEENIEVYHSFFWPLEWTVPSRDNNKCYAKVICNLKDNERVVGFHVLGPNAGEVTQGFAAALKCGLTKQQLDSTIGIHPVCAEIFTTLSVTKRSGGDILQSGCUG
In short: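 Rat liver TrxR (50 nM) was preincubated at 37 °C for 30 min with 100 μM NADPH and test compound (5–100 μM) in 50 mM Tris–HCl, 1 mM EDTA, pH 7.4 (4% DMSO final). DTNB was then added and TNB formation followed at A412 for 5 min, against a no-enzyme blank and a compound blank. Activity is given as % of control. For reversibility, NADPH was varied 10–100 μM with compound fixed at 50 μM (Lineweaver–Burk).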

MCF7 cells [12] = test: MTT cytotoxicity assay, MCF7; assay type: cell-based, human; conditions: read-out: IC50 (half maximal concentration to inhibit proliferation by 50%), 48 h
In short: as §2

Which “reduction in the ROS level compared to radiation control” value (CHO cells [1]) does the source give for Hispolon [HS] here?
The value was 40%.

And the “Nuclear division index (NDI) compared to radiation control” value (CHO cells [2]; 10 μM for 2 h)?
The value was “did not affect this much”.

And the “reduction in radiation-induced micronuclei formation” value (CHO cells [2]; 7.5 μM)?
The value was 20%.

And the “reduction in radiation-induced micronuclei formation” value (CHO cells [2]; 10 μM)?
Its value is 22%.

What about the “reduction in radiation-induced micronuclei formation” value (CHO cells [2]; up to 5 μM) of the same substance?
Its value is “did not affect”.

And the IC50 (splenic lymphocytes)?
Its IC50 is > 100 µM.

What about the “degraded in culture medium (10% FBS)” value (Chemical stability [3]) of the same substance?
The value was ~30%.

What about the “inhibition of GPx activity” value [4] of the same substance?
The value was “did not cause any significant change”.

And the “mRNA expression of γ-GCL compared to control cells” value [5]?
Its value is “marginal increase”.

What about the “percent inhibition in TrxR activity” value [6] of the same substance?
The value was 58%.

And the “increase in GSH/GSSG” value (MCF7 cells [7])?
The value was “did not cause any significant change”.

And the IC50 (CHO cells [8])?
The IC50 was > 100 µM.

And the toxicity in cells (cells)?
Its toxicity in cells is < 10%.

And the “degraded in phosphate buffer” value (Chemical stability [9])?
Its value is 65%.

What about the “inhibition of GST activity” value [10] of the same substance?
Its value is “did not cause any significant change”.

What about the IC50 (A549 cells) of the same substance?
The IC50 was 68 µM.

And the “DNA damage parameters (TL, OTM) compared to radiation control” value (CHO cells [11])?
The value was “significant decrease”.

And the “nature of TrxR inhibition” value (rat liver TrxR; NADPH competition experiment, Lineweaver–Burk)?
The value was “reversible inhibition”.

What about the “inhibition of TrxR” value (rat liver TrxR; 100 μM) of the same substance?
The value was 85–95%.

What about the “inhibition of TrxR” value (rat liver TrxR; up to a concentration of 50 μM) of the same substance?
Its value is 15–25%.

What about the Vmax (rat liver TrxR; compound 50 μM, NADPH 10–100 μM, unaffected versus control reaction) of the same substance?
Its Vmax is 1 nmol/min.

What about the IC50 (MCF7 cells [12]) of the same substance?
The IC50 was 42 µM.
